According to ChEMBL document CHEMBL1153955, “Indolylarylsulfones bearing natural and unnatural amino acids. Discovery of potent inhibitors of HIV-1 non-nucleoside wild type and resistant mutant strains reverse transcriptase and coxsackie B4 virus” (J Med Chem, 2009):

Columns and labels:
[1] = biological target: Human immunodeficiency virus type 1 reverse transcriptase (Human immunodeficiency virus 1, UniProt Q72547, L100I); test: Inhibition of HIV1 reverse transcriptase p66/p51 L100I mutant; settings: read-out: IC50
Summary of the method: (§1)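 Substrate was 0.5 µg poly(rA)/oligo(dT) 10:1 (0.3 µM 3′-OH ends) with 10 µM [³H]dTTP, at 37 °C. Acid-precipitable radioactivity was counted on GF/C filters after TCA washes.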

[2] = system: Human respirovirus 3; test: Antiviral activity against Parainfluenza virus type 3 in african green monkey Vero cells assessed as protection against virus-induced cytopathicity; format: functional, organism-based; settings: Human respirovirus 3, Vero
Summary of the method: (§2)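 Confluent cell monolayers inoculated with 100 CCID₅₀ virus. After 1-2 h adsorption, residual virus removed and cultures incubated with varying compound concentrations. Cytopathicity scored once it reached completion in untreated infected controls. EC₅₀ = dose reducing virus-induced cytopathogenicity by 50%.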

[3] = system: Mammalian orthoreovirus 1; test: Antiviral activity against Reovirus 1 in african green monkey Vero cells assessed as protection against virus-induced cytopathicity; format: functional, organism-based; settings: Mammalian orthoreovirus 1, Vero; summary of the method: as §2
[4] = system: Human immunodeficiency virus 1; test: Antiviral activity against HIV1 3B in human CEM cells assessed as protection against virus-induced cytopathicity after 4 days; format: functional, organism-based; settings: Human immunodeficiency virus 1, 3B, CCRF-CEM, 96 h
Summary of the method: (§3)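 CEM cells (~3 × 10⁵ cells/mL) infected with ~100 CCID₅₀ per mL of HIV-1 (IIIB) or HIV-2 (ROD), then seeded into wells containing compound dilutions. After 4 days at 37 °C, syncytium (giant cell) formation was examined microscopically. EC₅₀ = concentration protecting CEM cells from HIV cytopathicity by 50%.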

[5] = system: Influenza A virus; test: Antiviral activity against influenza H1N1 virus in MDCK cells assessed as reduction of virus-induced cytopathicity by visual cytopathic effect scoring method; format: functional, organism-based
[6] = system: Human alphaherpesvirus 1; test: Antiviral activity against thymidine kinase deficient and acyclovir resistant HSV1 KOS in human HEL cells assessed as protection against virus-induced cytopathicity; format: functional, organism-based; settings: Human alphaherpesvirus 1, KOS
[7] = system: L1210; test: Antiproliferative activity against mouse L1210 cells after 2 days; format: cell-based; settings: L1210, 48 h
Summary of the method: (§4)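 Cells seeded at 5 × 10⁴ to 7.5 × 10⁴ cells/200 µL with or without serial compound dilutions; incubated at 37 °C for 2 days (L1210) or 3 days (Molt4/C8, CEM). Cell numbers counted with a Coulter counter. CC₅₀ = concentration reducing proliferation by 50% versus untreated controls, read from plots of cell number (% of control) against concentration. Means of at least two independent experiments.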

[8] = system: Vesicular stomatitis virus; test: Antiviral activity against VSV in human HeLa cells assessed as protection against virus-induced cytopathicity; format: functional, organism-based
[9] = system: Influenza A virus H3N2; test: Antiviral activity against influenza H3N2 virus in MDCK cells assessed as reduction of virus-induced cytopathicity by visual cytopathic effect scoring method; format: functional, organism-based
[10] = biological target: Human immunodeficiency virus type 1 reverse transcriptase (Human immunodeficiency virus 1, UniProt Q72547, K103N); test: Inhibition of HIV1 reverse transcriptase p66/p51 K103N mutant; settings: read-out: IC50; summary of the method: as §1
[11] = system: Vesicular stomatitis virus; test: Antiviral activity against VSV in human HEL cells assessed as protection against virus-induced cytopathicity; format: functional, organism-based
[12] = system: Punta Toro virus; test: Antiviral activity against Punta Toro virus in african green monkey Vero cells assessed as protection against virus-induced cytopathicity; format: functional, organism-based; summary of the method: as §2
[13] = system: Influenza B virus; test: Antiviral activity against influenza B virus in MDCK cells assessed as reduction of virus-induced cytopathicity by MTS method; format: functional, organism-based
[14] = system: Human alphaherpesvirus 2; test: Antiviral activity against HSV2 G in human HEL cells assessed as protection against virus-induced cytopathicity; format: functional, organism-based; settings: Human alphaherpesvirus 2, strain G; summary of the method: as §2
[15] = system: Human immunodeficiency virus 2; test: Antiviral activity against HIV2 ROD in human CEM cells assessed as protection against virus-induced cytopathicity after 4 days; format: functional, organism-based; settings: Human immunodeficiency virus 2, ROD, CCRF-CEM, 96 h; summary of the method: as §3
[16] = Cytotoxicity against human HEL cells assessed as drug level causing microscopically detectable alteration of normal cell morphology after 3 days; format: cell-based
[17] = system: Coxsackievirus B4; test: Antiviral activity against Coxsackievirus B4 in human HeLa cells assessed as protection against virus-induced cytopathicity; format: functional, organism-based; settings: Enterovirus B; summary of the method: as §2
[18] = system: Vaccinia virus; test: Antiviral activity against Vaccinia virus Lederle in human HEL cells assessed as protection against virus-induced cytopathicity; format: functional, organism-based; settings: Orthopoxvirus vaccinia
[19] = system: Feline coronavirus; test: Antiviral activity against Feline coronavirus in feline […] cells assessed as inhibition of virus-induced cytopathicity; format: functional, organism-based; settings: Alphacoronavirus 1
[20] = system: Sindbis virus; test: Antiviral activity against Sindbis virus in african green monkey Vero cells assessed as protection against virus-induced cytopathicity; format: functional, organism-based; summary of the method: as §2
[21] = system: Respiratory syncytial virus; test: Antiviral activity against RSV Long in human HeLa cells assessed as protection against virus-induced cytopathicity; format: functional, organism-based; summary of the method: as §2
[22] = Cytotoxicity against african green monkey Vero cells assessed as drug level causing microscopically detectable alteration of normal cell morphology after 3 days; format: cell-based; settings: chlorocebus sabaeus
Summary of the method: (§5)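 Serial compound dilutions added to confluent HeLa or Vero monolayers. MCC = minimum concentration causing microscopically detectable alteration of cell morphology after 3 days of incubation.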

[23] = Antiproliferative activity against human Molt4/C8 cells after 3 days; format: cell-based; settings: MOLT-4, 72 h; summary of the method: as §4
[24] = system: Coxsackievirus B4; test: Antiviral activity against Coxsackievirus B4 in african green monkey Vero cells assessed as protection against virus-induced cytopathicity; format: functional, organism-based; settings: Enterovirus B; summary of the method: as §2
[25] = system: Felid alphaherpesvirus 1; test: Antiviral activity against Feline herpesvirus in feline […] cells assessed as inhibition of virus-induced cytopathicity; format: functional, organism-based
[26] = system: Influenza A virus; test: Antiviral activity against influenza H1N1 virus in MDCK cells assessed as reduction of virus-induced cytopathicity by MTS method; format: functional, organism-based; settings: Influenza A virus, H1N1, MDCK
[27] = system: CCRF-CEM; test: Antiproliferative activity against human CEM cells after 3 days; format: cell-based; settings: 72 h; summary of the method: as §4
[28] = system: Influenza A virus H3N2; test: Antiviral activity against influenza H3N2 virus in MDCK cells assessed as reduction of virus-induced cytopathicity by MTS method; format: functional, organism-based
[29] = biological target: Human immunodeficiency virus type 1 reverse transcriptase (Human immunodeficiency virus 1, UniProt Q72547, Y181I); test: Inhibition of HIV1 reverse transcriptase p66/p51 Y181I mutant; settings: read-out: IC50; summary of the method: as §1
[30] = Cytotoxicity against feline CRFK cells by MTS assay; format: cell-based, Felis catus; settings: cat
[31] = Cytotoxicity against MDCK cells by MTS assay; format: cell-based, Canis lupus familiaris; settings: dog
[32] = system: Influenza B virus; test: Antiviral activity against influenza B virus in MDCK cells assessed as reduction of virus-induced cytopathicity by visual cytopathic effect scoring method; format: functional, organism-based
[33] = Cytotoxicity against MDCK cells assessed as drug level causing microscopically detectable alteration of normal cell morphology; format: cell-based, Canis lupus familiaris; settings: dog
[34] = biological target: Human immunodeficiency virus type 1 reverse transcriptase (Human immunodeficiency virus 1, UniProt Q72547); test: Inhibition of HIV1 reverse transcriptase p66/p51; settings: read-out: IC50
[35] = system: Human alphaherpesvirus 1; test: Antiviral activity against HSV1 KOS in human HEL cells assessed as protection against virus-induced cytopathicity; format: functional, organism-based; settings: Human alphaherpesvirus 1, KOS
[36] = Cytotoxicity against human HeLa cells assessed as drug level causing microscopically detectable alteration of normal cell morphology after 3 days; format: cell-based; summary of the method: as §5

Row | Structure (SMILES) | EC50 [2] [µM] | EC50 [3] [µM] | EC50 [4] [µM] | EC50 [5] [µM] | EC50 [6] [µM] | IC50 [7] [µM] | EC50 [8] [µM] | EC50 [9] [µM] | IC50 [10] [µM] | EC50 [11] [µM] | EC50 [12] [µM] | EC50 [13] [µM] | EC50 [14] [µM] | EC50 [15] [µM] | MCC at 72 h [16] [µM] | EC50 [17] [µM] | EC50 [18] [µM] | EC50 [19] [µM] | EC50 [20] [µM] | EC50 [21] [µM] | other results
1 | Cc1cc(C)cc(S(=O)(=O)c2c(C(=O)NCCS(N)(=O)=O)[nH]c3ccc(Br)cc23)c1 | > 20 | > 20 | 0.001 | > 800 | > 4 | 17 | > 4 | > 800 | 0.529 | > 4 | > 20 | > 800 | > 4 | > 10 | 20 | ≥ 4 | > 4 | > 4 | > 20 | > 4 | IC50 [1]: 0.013 µM; MCC at 72 h [22]: ≥ 20 µM; IC50 [23]: 11 µM; EC50 [24]: 12 µM; EC50 [25]: > 4 µM; EC50 [26]: > 800 µM; IC50 [27]: 14 µM; EC50 [28]: > 800 µM; IC50 [29]: > 40 µM; CC50 [30]: 11.9 µM; CC50 [31]: 1.9 µM; EC50 [32]: > 800 µM; MCC [33]: 4 µM; IC50 [34]: 0.002 µM; EC50 [35]: > 4 µM; MCC at 72 h [36]: 20 µM
2 | Cc1cc(C)cc(S(=O)(=O)c2c(C(=O)NC(C)CC(N)=O)[nH]c3ccc(Cl)c(F)c23)c1 (stereo unspecified) | > 20 | > 20 | 0.0046 | > 4 | > 20 | 42 | > 20 | > 4 | 3.39 | > 20 | > 20 | > 4 | > 20 | > 10 | 100 | 9 | > 20 | > 20 | > 20 | 20 | IC50 [1]: 0.39 µM; MCC at 72 h [22]: 100 µM; IC50 [23]: 25 µM; EC50 [24]: > 20 µM; EC50 [25]: > 20 µM; EC50 [26]: > 4 µM; IC50 [27]: 27 µM; EC50 [28]: > 4 µM; IC50 [29]: > 40 µM; CC50 [30]: 42.6 µM; CC50 [31]: 6.2 µM; EC50 [32]: > 4 µM; MCC [33]: 20 µM; IC50 [34]: 0.359 µM; EC50 [35]: > 20 µM; MCC at 72 h [36]: 100 µM
3 | Cc1cc(C)cc(S(=O)(=O)c2c(C(=O)NNC(C)C)[nH]c3ccc(Cl)cc23)c1 | > 100 | > 100 | 0.0064 | > 20 | > 100 | > 500 | > 100 | > 20 | 0.8 | > 100 | > 100 | > 20 | > 100 | > 50 | > 100 | > 100 | > 100 | > 100 | > 100 | > 100 | MCC at 72 h [22]: > 100 µM; IC50 [23]: 432 µM; EC50 [24]: > 100 µM; EC50 [25]: > 100 µM; EC50 [26]: > 20 µM; IC50 [27]: ≥ 500 µM; EC50 [28]: > 20 µM; CC50 [30]: > 100 µM; CC50 [31]: > 100 µM; EC50 [32]: > 20 µM; MCC [33]: 100 µM; IC50 [34]: 0.01 µM; EC50 [35]: > 100 µM; MCC at 72 h [36]: > 100 µM
